Screens from PubChem BioAssay.
NALP1 yeast inh = blocks the NALP1 inflammasome reconstituted in yeast | 0.61% of 280,000 active | AID 2071 | inhibition, % at 10 µM | S. cerevisiae NALP1/ASC/caspase-1 growth, X-gal OD620, 72 h; in the data active = inhibition mostly above about 24%, no sharp cut-off; inactive = mostly below about 32%
A1 inh = inhibitors of the anti-apoptotic protein A1, read as caspase activation; MEF A1-2A-BIM cells, Caspase-Glo 3/7 luminescence, 3 h; percent of clofoctol response, vehicle zero; caspase activation, % (concentration not given with the values); 0.066% of 330,000 active;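 active = over half of replicate activation scores above 10%, or exactly half above 10 with the replicate mean above 10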
NALP3 yeast inh = inhibitors of NALP3 inflammasome in yeast; 0.39% of 330,000 active; inhibition, % at 10 µM; AID 2825; Yeast reconstituted NLRP3/ASC/caspase-1, beta-gal luminescence, 24 h;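 active = inhibition of 50% or more; inactive = inhibition below 50%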;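 also: plate controls were induced DMSO wells for no effect and uninduced yeast grown without galactose for full effect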
MC4R antag cAMP = blocks human MC4R cAMP signaling. P32245. MC4R-expressing cells, MTII-stimulated cAMP, LANCE TR-FRET. inhibition, % at 6.5 µM. 0.48% of 360,000 active;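 active = inhibition above its plate's cutoff, the mean of tested wells on that plate plus 3 SD, cut at about 29% in these data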;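 also: 0% = Melanotan II alone and 100% = Melanotan II plus saturating MCL0020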
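Test system: U2OS cells stably expressing human melanocortin 4 receptor (MC4R); also added: Melanotan II challenge; compound: 6.5 µM single dose; timing: 30-min compound preincubation, 1-h Melanotan II challenge, 1-h detection, room temperature; signal: Eu-cAMP/anti-cAMP TR-FRET, emission 671 nm; repeats: one well per compound, no replicates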
MC4R ag barr = human MC4R agonism via beta-arrestin. P32245. U2OS MC4R beta-arrestin complementation, luminescence; percent of melanotan II response, DMSO zero. activation, % at 8.9 µM. 0.98% of 360,000 active. AID 540308;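 active = activation above a per-plate cutoff, the mean activation of sample wells on that plate plus 3 SD, cut at about 8% in these data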
TbMetRS inhib = Trypanosoma brucei MetRS inhibition; purified T. brucei MetRS, ATP depletion, Kinase-Glo luminescence; inhibition, % at 11.9 µM; 0.4% of 360,000 active;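 active = inhibition above a per-plate cutoff of the control wells' mean inhibition plus 3 SD, cut at about 5.5% in these data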;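 also: 0% = DMSO wells median and 100% = median of wells with control inhibitor compound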
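System: purified T. brucei MetRS enzyme / Detection: Kinase-Glo luciferase luminescence reporting remaining unconsumed ATP / Medium: HEPES buffer with MgCl2, KCl, DTT, spermine, BSA, pyrophosphatase / Replication: singlicate, one well per compound / Evaluation: percent inhibition relative to median high and low control wells / Schedule: 2 h aminoacylation at 25 °C after 15 min preincubation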
MC4R barr conf = human MC4R beta-arrestin agonism confirmation. shares compounds with MC4R ag barr. U2OS MC4R beta-arrestin recruitment, luminescence; scaled DMSO 0%, Melanotan II 100%. activation, % at 8.9 µM. 31% of 2,400 active;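 active = mean activation across replicates above the hit cutoff set in the earlier primary screen, cut at about 8% in these data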
MOR DOR agonist = counter-screen for MC4R agonists: agonists of mu-delta opioid heterodimer; 5.8% of 2,400 active; U2OS PathHunter beta-arrestin, beta-gal luminescence; percent of deltorphin B response, DMSO zero; activation, % at 9.2 µM; shares compounds with MC4R ag barr;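 active = mean activation across replicates exceeds the hit threshold derived in the earlier primary screen, cut at about 18% in these data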;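 also: 100% = deltorphin B at 0.9 µM final and 0% = DMSO alone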
Active calls of the source: *. Shown are actives, neighbours in structure and some others; about 2.5% of the full set was active somewhere.

`COc1ccc(-c2cc(NC=O)c3ncc(-c4cccc(C(F)(F)F)c4)n3c2)c(OC)c1` gave MC4R antag cAMP -27, MC4R ag barr 20*, TbMetRS inhib 0, MC4R barr conf 13* and MOR DOR agonist 1.
c1ccc(CSc2ccc(-c3ccc4c(c3)OCO4)nn2)cc1 was read as NALP1 yeast inh 18, A1 inh 1, NALP3 yeast inh -41, MC4R antag cAMP -3, MC4R ag barr 29*, TbMetRS inhib -2, MC4R barr conf 3 and MOR DOR agonist 4.
For COc1ccc(NC(=O)c2cccc3c(Br)cccc23)cc1 the results were NALP1 yeast inh 0, A1 inh 0, NALP3 yeast inh 21, MC4R antag cAMP 5, MC4R ag barr 12*, TbMetRS inhib -1, MC4R barr conf -2 and MOR DOR agonist 5.
Screening CCOc1ccc(NC(=O)c2ccc(CC)s2)c([N+](=O)[O-])c1 returned NALP1 yeast inh 12, A1 inh -1, NALP3 yeast inh 5, MC4R antag cAMP -5, MC4R ag barr 0 and TbMetRS inhib -1.
`Cc1ccc2[nH]c(O)c(N=NC(=O)C3CC3c3ccccc3)c2c1Br` (stereo not drawn) gave NALP1 yeast inh 16, A1 inh 3, NALP3 yeast inh 8, MC4R antag cAMP 8, MC4R ag barr 18*, TbMetRS inhib 0, MC4R barr conf 3 and MOR DOR agonist 2.
`CCCCNS(=O)(=O)c1ccc(NS(=O)(=O)c2c(C)cc(C)cc2C)cc1` gave NALP1 yeast inh 9, A1 inh 0, NALP3 yeast inh 19, MC4R antag cAMP 1, MC4R ag barr 12*, TbMetRS inhib -1, MC4R barr conf 7 and MOR DOR agonist 4.
COc1ccccc1C(=O)NC(CCSC)C(=O)Nc1ccc(C)c(S(=O)(=O)N2CCOCC2)c1 (stereo not drawn) was read as A1 inh -1, NALP3 yeast inh 5, MC4R antag cAMP 10, MC4R ag barr -2 and TbMetRS inhib 1.
`O=C(/C(=N/N=C/c1ccc(O)c(O)c1)c1ccccc1)c1ccccc1` gave NALP1 yeast inh 24, A1 inh 1, NALP3 yeast inh 18, MC4R antag cAMP 17, MC4R ag barr 10*, TbMetRS inhib 1, MC4R barr conf 3 and MOR DOR agonist 11.
`COc1ccc(CC(N)c2csc(NC(=O)c3ccc(OC)cc3)n2)cc1` (stereo not drawn) gave MC4R antag cAMP -1, MC4R ag barr 0 and TbMetRS inhib 0.
CN(C(=O)c1cccc(NC(=O)Cc2cccc(NC(=O)C3CCCN(C(=O)c4ccccc4)C3)c2)c1)C1CC1 (stereo not drawn) was read as MC4R antag cAMP -4, MC4R ag barr 0 and TbMetRS inhib 0.
`CC/C(Cc1ccccc1)=N/NC(=O)CNC(=O)c1ccc(Cl)cc1Cl` gave NALP1 yeast inh -42, NALP3 yeast inh 4, MC4R antag cAMP -2, MC4R ag barr -5 and TbMetRS inhib 0.
For COc1cccc(Nc2nnc(SCN3C(=O)c4ccccc4C3=O)s2)c1 the results were A1 inh 2, NALP3 yeast inh -1, MC4R antag cAMP 11, MC4R ag barr 14*, TbMetRS inhib 0, MC4R barr conf -1 and MOR DOR agonist 3.
Screening CSc1cccc(NC(=O)CCC(=O)O)c1 returned NALP1 yeast inh 25, A1 inh 0, NALP3 yeast inh 11, MC4R antag cAMP -3, MC4R ag barr 1 and TbMetRS inhib 0.
